According to ChEMBL document CHEMBL4680077, “Differentiation of skeletal osteogenic progenitor cells to osteoblasts with 3,4-diarylbenzopyran based amide derivatives: Novel osteogenic agents” (Eur J Med Chem, 2016):
Activity calls are given as the source filed them. The calls are words filed in the database; no cut-off is given here.

How the values were obtained:
Mus musculus [1] = assay: In vivo osteogenic activity in ovariectomized BALB/c mouse assessed as decrease in trabecular spacing administered via oral gavage for 1 month by microCT imaging analysis; format: functional, organism-based; details: time 1.0 months
Outline: (§1)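 Ovariectomized female balb/c mice, 8 weeks old, 10 per group, received 1.0 or 10.0 mg kg-1 once daily by oral gavage (gum acacia vehicle) for 4 weeks, alongside sham and Ovx vehicle groups. Femurs were scanned by microCT. BV/TV, Tb.N and Tb.Sp were derived by the mean intercept length method. Mean ± SE.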

Calvarial osteoblast [2] = assay: Induction of osteoblast differentiation in mouse calvarial osteoblast assessed as increase in ERbeta expression at 10 nM incubated for 48 hrs by Western blot analysis; format: functional, cell-based
Outline: (§2)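 Calvarial osteoblasts at 60–70% confluence were treated ± compound for 48 h, with 100 pM E2 as positive control. Lysates (30 µg protein) were resolved on 10% SDS-PAGE, transferred to PVDF and probed for ER-α and ER-β with HRP secondaries and ECL detection. Bands were quantified by densitometry normalized to β-actin.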

Calvarial osteoblast [3] = assay: Induction of osteoblast differentiation in mouse calvarial osteoblast assessed as increase in ERalpha expression at 10 nM incubated for 48 hrs by Western blot analysis; format: functional, cell-based; outline: as §2
Mus musculus [4] = assay: In vivo osteogenic activity in ovariectomized BALB/c mouse assessed as increase in femur bone volume density administered via oral gavage for 1 month by microCT imaging analysis; format: functional, organism-based; details: time 1.0 months; outline: as §1
Mus musculus [5] = assay: In vivo osteogenic activity in ovariectomized BALB/c mouse assessed as increase in trabecular number administered via oral gavage for 1 month by microCT imaging analysis; format: functional, organism-based; details: time 1.0 months; outline: as §1
Calvarial osteoblast [6] = assay: Induction of osteoblast differentiation in mouse calvarial osteoblast assessed as increase in ALP activity using PNPP as substrate at 0.000001 to 1 uM incubated activity for 48 hrs by spectrophotometric analysis relative to control; format: functional, cell-based; details: dose lower 1e-06 µM, dose upper 1.0 µM

C[C@]12CC[C@@H]3c4ccc(O)cc4CC[C@H]3[C@@H]1CC[C@@H]2O
Activity (Mus musculus [1]): Active | Activity (Calvarial osteoblast [2]): Active | Activity (Calvarial osteoblast [3]): inactive | Activity (Mus musculus [4]): Active | Activity (Mus musculus [5]): Active

COc1ccc2c(c1)OC(C)(C)[C@H](c1ccccc1)[C@H]2c1ccc(OCCCCCC(=O)NCc2ccccn2)cc1
Activity (Calvarial osteoblast [6]): Active

CCCCN(C)C(=O)CCCOc1ccc(C2=C(c3ccccc3)C(C)(C)Oc3cc(OC)ccc32)cc1
Activity (Calvarial osteoblast [6]): Active

CCCCN(C)C(=O)CCCOc1ccc([C@H]2c3ccc(OC)cc3OC(C)(C)[C@@H]2c2ccccc2)cc1
Activity (Calvarial osteoblast [6]): Active

COc1ccc2c(c1)OC(C)(C)[C@H](c1ccccc1)[C@H]2c1ccc(OCCCCC(=O)NCc2ccccn2)cc1
Activity (Calvarial osteoblast [6]): Active
